Only some compounds are listed: those with a hit (about 2.2% of all), similar ones and a draw of the others.
Diaph act CS: diaphorase activation or chemical reduction counter-screen | AID 1229 | Diaphorase/resazurin coupled assay, resorufin fluorescence, 16 min; hits give high values; 1 = vehicle wells, 0 = NADH-free wells | activation factor at 20 µM | hit rate 0.005% among 190,000;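 active means diaphorase activity raised at least twofold by the compound at 20 µM; inactive means activation factor below 2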
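Material: purified diaphorase enzyme from Clostridium kluyveri; Also added: 0.114 mM NADH and 0.1 mM resazurin, final amounts; Doses: single compound dose of 20 µM, 1% DMSO final; Times: 16 min enzyme reaction, ambient temperature; Detection: resorufin fluorescence, excitation 544 nm, emission 590 nm; Measure: increased resorufin signal from activators or reducing compounds.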
PMI act satM6P: PMI (human) activation, high substrate; hit rate 0.34% among 190,000; coupled PMI enzyme assay, resazurin fluorescence, 20 min; hits give high values; 1 = untreated enzyme, 0 = substrate-free blank; P34949; activation factor at 20 µM;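 active means activation factor of 2 or more at 20 µM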
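assay system = human phosphomannose isomerase with PGI, G6PDH, diaphorase coupling enzymes | quantity = 15 ng/mL PMI | incubation = enzyme reaction with compound 20 min at room temperature | medium = HEPES pH 7.4 buffer with MgCl2 and Tween-20 | compound dosing = one concentration, 20 µM, in 1% DMSO | measured by = Diaphorase-driven resazurin-to-resorufin fluorescence, excitation 544, emission 590 nm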
PMI act: increases human mannose-6-phosphate isomerase activity; activation factor at 20 µM; purified human PMI, coupled resazurin fluorescence, 20 min; hits give high values; 1 = vehicle control, 0 substrate-free wells; hit rate 0.005% among 190,000; P34949; AID 1214;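 active means activation factor of 2 or more at 20 µM, relative to plate controls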
G6PDH CS: inhibits Leuconostoc G6PDH, flagging false hits in G6PDH-based assays; inhibition, % at 5 µM; hit rate 0.12% among 200,000; AID 1020; Purified L. mesenteroides G6PDH, diaphorase/resazurin coupled fluorescence, 45 min; in the data active means inhibition above about 50%
Diaphorase inh: inhibits diaphorase or chemically oxidizes, flagging diaphorase assay artifacts | diaphorase resazurin-to-resorufin fluorescence, NADH, 16 min; bacterial (C. kluyveri) enzyme, not human | inhibition, % at 20 µM | hit rate 0.69% among 190,000 | AID 1217;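 active means primary screen inhibition at 20 µM above a set limit, cut at about 50% in these data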;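 further: plate controls were DMSO with full reaction for no effect and wells lacking NADH for full effect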
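Test system: diaphorase enzyme from Clostridium kluyveri; amount: diaphorase at 0.14 U/mL in enzyme working solution; detection: fluorescence of resorufin formed from resazurin, Ex 544/Em 590 nm; times: reaction incubation of 16 min at room temperature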
ROMK primary: modulates human ROMK potassium channel activity; Tet-inducible ROMK, thallium flux fluorescence; actives lie on both sides; B-score at 10 µM; hit rate 2% among 130,000;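 active means signal ratio slope over the read window, or its plate-corrected B-score, at least 3 SD from the plate mean, either direction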;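 further: B-score of the F/F0 ratio slope over 7 to 12 s after thallium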
Target sequence (P48048 whole entry, looked up): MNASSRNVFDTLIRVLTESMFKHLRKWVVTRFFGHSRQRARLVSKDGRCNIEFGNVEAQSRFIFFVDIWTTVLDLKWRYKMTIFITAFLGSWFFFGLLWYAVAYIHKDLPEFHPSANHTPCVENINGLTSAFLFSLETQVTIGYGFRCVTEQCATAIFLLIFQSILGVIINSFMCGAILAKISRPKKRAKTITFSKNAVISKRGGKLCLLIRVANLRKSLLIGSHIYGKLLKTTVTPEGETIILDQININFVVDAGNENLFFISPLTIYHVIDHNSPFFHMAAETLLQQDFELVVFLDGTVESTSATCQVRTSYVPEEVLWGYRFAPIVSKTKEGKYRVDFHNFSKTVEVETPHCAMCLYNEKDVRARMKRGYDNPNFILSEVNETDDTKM
Numbers without * were called inactive; . = no result shown.

SMILES	Diaph act CS	PMI act satM6P	PMI act	G6PDH CS	Diaphorase inh	ROMK primary
CC(=Nc1ccccc1)Nc1ccccc1	0.9	1	1	-2	5	0.19
O=C(O)CCC(=O)Nc1ccc(/C=C/C(=O)C2CC2)cc1	.	.	.	11	.	0.26
C=CCN(CC=C)C(=S)NC(=O)c1ccc(-c2ccccc2)cc1	1	1.1	1.1	1	-4	10*
CC(C)(C)c1ccc(C(=O)N2CCN(CCNC(=O)C(=O)NCc3ccccc3)CC2)cc1	1.1	1.1	1.1	11	-8	.
CC(=O)NC(c1ccc(Cl)cc1)c1c(O)ccc2ccc(O)cc12 (centres undefined)	0.7	0.3	0.7	54*	26	-1.5
CCC(=O)NC(=S)Nc1ccc(N2CCN(C(=O)c3ccc(Cl)cc3)CC2)cc1	0.9	1.1	1	10	6	-0.12
COc1cscc1C(=O)O	.	.	.	.	.	-1.2
Cc1ccc2nc(N3C(=O)C(O)=C(C(=O)c4ccco4)C3c3cccs3)sc2c1 (centres undefined)	0.9	1.3	1.2	3	14	-2.6*
CCOc1ccc(CC(=O)C2C(=O)CCCC2=O)cc1OCC	1	2.1*	1.4	12	4	-0.032
Nc1c(C(=O)NC2CC2)sc2nc3c(c(-c4ccco4)c12)CC/C3=C/c1ccco1	0.1	1	1.3	13	87*	.
CC(C)Nc1nnc(SC(C)C(=O)Nc2ccc(Cl)cn2)s1 (centres undefined)	0.8	1	1	6	17	0.026
CCN(C(=O)COc1ncnc2sccc12)c1ccccc1	0.9	1	1	1	7	1
CCCn1c(N)c(C(=O)CN2CCc3ccccc3C2)c(=O)n(C)c1=O	1.2	1.1	1.3	7	-16	1.3
O=C(CN1CCC(N2CCCCC2)CC1)N1CCOCC1	0.9	1.2	1.1	2	7	0.69
Nc1ccc(NC(=O)c2cccs2)cc1	1	0.9	1	10	5	0.49
CC(NC(=O)Nc1ccc([N+](=O)[O-])cc1)C(c1cccs1)N1CCCC1 (centres undefined)	0.9	1	1	1	6	-0.84
CCOC(=O)C1CCN(Cc2ccc(O)c3ncccc23)CC1	0.3	0.3	0.3	50*	73*	0.29
COc1ccccc1-c1ccc(/C=C2/C=C(C)OC2=O)o1	0.8	2*	1.6	-1	16	-1.1
O=C(O)C1OC(Oc2c(-c3ccc(O)c(O)c3)oc3cc(O)cc(O)c3c2=O)C(O)C(O)C1O (centres undefined)	0.5	1	0.8	36	55*	-0.25
O=C(NCCc1ccccc1)c1cnn2c(C(F)F)cc(C3CC3)nc12	0.4	0.9	0.8	4	64*	.
Nc1ccc(/C=C/C(=O)c2cccs2)cc1	1	1	1	-1	2	-6*
Cc1ccc(C(=O)N/C(=C\c2ccccc2F)c2nc(=S)[nH][nH]2)cc1	0.5	1.3	1.3	4	51*	1.5
Cc1ccc(-n2c(=S)[nH]c3sc4c(c3c2=O)CCC4)cc1	0.5	0.9	1	-7	53*	1.4
Oc1c(C(c2ccccc2Cl)N2CCCC2)ccc2cccnc12 (centres undefined)	0.4	0.9	0.7	8	55*	.
Cc1ccc(C(NC(=O)N2CCCC2)C(Cl)Cl)cc1F (centres undefined)	1	2*	1.7	15	0	-0.71
SMILES	Diaph act CS	PMI act satM6P	PMI act	G6PDH CS	Diaphorase inh	ROMK primary
CCCCNc1nc(=S)n(-c2ccccc2)c(C)c1C(C)=O	0.3	0.9	0.9	2	71*	1
O=C(COc1ncnc2sccc12)Nc1ccc(F)cc1F	1	1	1	-3	4	0.095
Cc1ccnc(NS(=O)(=O)c2ccc(NC(=O)C3C4C=CC(C4)C3C(=O)O)cc2)n1 (centres undefined)	1	1	1	5	-4	-1.7
Cc1nonc1OCCNCc1c(C(=O)N(C)C)nc2ccc(Cl)cn12	.	.	.	6	.	.
Cc1ccc(N(CC(=O)NCc2ccc(F)cc2)C(=O)c2csnn2)cc1C	1.1	1	1	6	-6	0.034
CCOc1ccc2[nH]c(=O)c(C(c3nnnn3CC3CCCO3)N3CCc4ccccc4C3)cc2c1 (centres undefined)	0.4	0.9	1.2	14	59*	-2.2
CN(C)S(=O)(=O)c1cccc(-c2nn(-c3ccccc3)cc2/C=C(\C#N)c2nc3ccccc3[nH]2)c1	0.9	1	0.9	-25	13	0.94
Cc1cccc(C)c1NC(=S)NC(=O)c1ccc(Br)o1	0.7	0.9	0.9	10	32	2.1*
O=C(CN1C(=O)NC2(CCSC2)C1=O)NCc1ccccc1 (centres undefined)	1	1	1.1	1	4	0.16
Cc1cccnc1NCc1ccc(O)c2ncccc12	0.2	0.4	0.5	25	77*	.
Cc1ccc2cc(CN(Cc3ccc(F)cc3)Cc3nnnn3C3CCCC3)c(=O)[nH]c2c1	0.9	1	0.9	-56	9	-1.4
CCN(CC)c1nc(N)c([N+](=O)[O-])c(NCCO)n1	0.8	0.9	0.8	13	20	.
COc1ccc(N2CCN(C(CNC(=O)C(=O)NCc3cccs3)c3ccco3)CC2)cc1 (centres undefined)	0.9	0.9	0.9	-2	10	0.0067
COc1cc(C(=O)ON=C2C(C)=CC(=O)C=C2C)cc(OC)c1OC	0.2	0.3	0.4	2	76*	-1
O=C(N/N=C/c1cc([N+](=O)[O-])ccc1O)C1C2CCCCC21 (centres undefined)	0.5	1.1	0.9	24	49	-1.5
O=S(=O)(NN1CCOCC1)c1ccc(Cl)s1	1	1	1	-2	3	-0.43
CCn1c(=O)n(CC)c2cc(N)ccc21	0.3	0.2	0.2	10	75*	0.34
Cc1nnc(N/N=C\c2ccc(-c3ccccc3[N+](=O)[O-])o2)n1N	0.5	0.4	0.4	24	48	-0.27
O=C(/C=C/c1ccccc1)NNc1ccc(Cl)cc1	1	2.7*	1.8	4	-4	-0.6
